Source: PubChem BioAssay (several laboratories)
NF-kB neuron act = compounds increasing NF-kB expression in human neuronal cells; NF-kB reporter expression; stronger effect = higher value; fold change at 12.5 µM; 190,000 tested, 1.6% active; AID 1239; in the data active = fold change above about 3.3
STAT3 act = activators of IL-6 induced STAT3 signaling; activation (% of control), % at 5.6 µM; AID 871; 190,000 tested, 0.91% active; U3A cells, IL-6 STAT3-luciferase reporter, luminescence; 100% = signal with IL-6 EC80 alone;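 active = activation above the screen-wide mean of compound activation plus 3 SD, cut at about 130% in these data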;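 note: 0% = background luminescence of wells with medium and substrate only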
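Assay system – human STAT1-deficient U3A cells with stable STAT3-luciferase reporter · Also added – IL-6 (33 ng/mL) · Schedule – compound 1 h, then IL-6 6 h at 37 °C · Technique – reporter luminescence signal · Evaluation – % activation versus median of IL-6-stimulated wells · Benchmarks – IL-6-only wells as 100% reference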
APP 5'UTR act = activates APP 5'UTR luciferase reporter. SH-SY5Y APP 5'UTR luciferase reporter, luminescence; zero percent = DMSO vehicle wells. activation, % at 2 µM. 190,000 tested, 1% active. AID 1276;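 active = activation above a set limit, based on mean plus 3 SD of controls, cut at about 140% in these data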
STAT1 blocker = STAT1 signaling inhibition | NIH 3T3 STAT1-luciferase reporter, IFN-gamma, luminescence | inhibition, % at 5.5 µM | 200,000 tested, 0.35% active | AID 920;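 active = inhibition above a set limit, the mean inhibition across all tested compounds plus 3 SD, cut at about 34% in these data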;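 note: 0% = IFN-gamma with DMSO and 100% = IFN-gamma with 300 µM nifuroxazide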
STAT3 blocker = inhibitors of IL-6 induced STAT3 signaling | U3A cells, IL-6 STAT3-luciferase reporter, luminescence; host cell line lacks STAT1 | inhibition, % at 5.5 µM | 190,000 tested, 0.89% active | AID 862;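 active = inhibition above the mean inhibition across all screened compounds plus 3 SD, cut at about 44% in these data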;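 note: 0% = DMSO only wells and 100% = 100 µM nifuroxazide control wells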
STAT1 activator = STAT1 signaling activation; NIH 3T3 STAT1-luciferase reporter, IFN-gamma, luminescence; 100% = IFN-gamma alone, no compound; activation (% of control), % at 5.5 µM; 200,000 tested, 2.6% active; AID 932;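 active = activation above the screen-wide mean activation plus 3 SD, cut at about 130% in these data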;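 note: raw ratio to IFN-gamma control signal so 100% means no change and 0% no light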
An asterisk follows results filed as active. The list is not random: actives were taken first. Their share in the collection is about 4.9%.

SMILES | NF-kB neuron act | STAT3 act | APP 5'UTR act | STAT1 blocker | STAT3 blocker | STAT1 activator
NC(=O)c1ccccc1N/C=C/C(=O)c1ccco1 | 1.5 | 101 | 78 | -36 | 2 | 134*
CC(/C=C/c1ccccc1)=N/NC(=O)CNC(=O)c1ccccc1F | 1.7 | 97 | 10 | -6 | 7 | 104
CN(C)S(=O)(=O)c1cccc(C(=O)Nc2ccc(S(=O)(=O)N3CCCC3)cc2)c1 | 0.91 | 101 | 8 | 1 | 0 | 97
CCN(c1ccc(NC(=O)COC(=O)CCC(=O)c2ccc(F)cc2)cc1)C(C)C | 1 | 101 | 1 | 1 | 5 | 99
O=C(/C=C\Nc1cccc(F)c1)c1ccc2c(c1)OCO2 | 2.3 | 21 | 196* | 51* | 96* | 63
CSc1nnc(-c2ccc(F)cc2)o1 | 0.87 | 92 | 3 | -8 | 17 | 108
COc1ccccc1C(=O)NCC(=O)NNc1ncnc(N)c1[N+](=O)[O-] | 1 | 104 | 9 | -8 | 3 | 106
CCOC(=O)c1cnc2c(cnn2C)c1NCCCn1ccnc1 | 1.1 | 101 | -2 | -6 | 3 | 103
CCOc1c(Cl)cc(C(=O)Nc2ccccc2C(=O)O)cc1Cl | 4* | 124 | -6 | -21 | -21 | 120
CC1CCN(C(=O)C2CC(c3ccc(F)cc3)=NO2)CC1 (stereo not drawn) | 1.6 | 88 | 15 | -32 | 16 | 129*
COC(=O)c1ccc(/C=N/Nc2nc3ccccc3[nH]2)cc1 | 1.3 | 103 | 57 | -41 | -4 | 138*
O=C(/C=C/c1ccccc1Cl)Nc1cccc(S(=O)(=O)NC2=NCCCCC2)c1 | 0.91 | 99 | 44 | -8 | 5 | 108
c1ccc(Cc2nn3c(C4COc5ccccc5O4)nnc3s2)cc1 (stereo not drawn) | 1.7 | 135* | 15 | -5 | -41 | 104
Cc1c(C(=O)Oc2ccc(F)cc2)sc2ncn(Cc3cccc(F)c3)c(=O)c12 | 0.97 | 96 | 8 | -7 | 5 | 106
COc1ccc(C(=O)c2ccc(Cl)c([N+](=O)[O-])c2)cc1 | 3.6* | 103 | -95 | 4 | -1 | 96
O=C(NCC1COc2ccccc2O1)c1ccc(Cl)cc1 (stereo not drawn) | 2.9 | 105 | 75 | -44 | -3 | 140*
O=C(CCSCCc1ccccn1)Nc1cccc([N+](=O)[O-])c1 | 1.6 | 107 | 13 | 2 | -7 | 97
N/C(=N\OC(=O)COc1ccccc1)c1ccc(Cl)cc1 | 1.5 | 102 | 15 | -13 | -8 | 111
CN=c1scc(C)n1/N=C/c1cc(Br)c(O)c(Br)c1 | 5.5* | 91 | -4 | -12 | 18 | 110
COc1ccc(-c2csc(NC(C)=O)n2)cc1OC | 1 | 102 | 8 | -2 | 2 | 102
CCS/C(N)=N/N=C/c1cc(C)ccc1O | 13* | 103 | 160* | -35 | 2 | 132*
Oc1c(CN2CCOCC2)cc(COCc2ccccc2)c2cccnc12 | 4.2* | 96 | -92 | -21 | 4 | 119
O=C(c1cc2nc(-c3ccc(F)cc3)cc(C(F)(F)F)n2n1)N1CCCCC1c1cccnc1 (stereo not drawn) | 0.7 | 55 | -7 | 35* | 57* | 68
CCN(CC)CC(=O)Nc1ccc(C)cc1Br | 1.3 | 111 | 13 | -4 | -11 | 104
O=C(/C=C/c1ccccc1)c1ccc2c(c1)OCCCCO2 | 2.6 | 112 | 147* | -44 | -10 | 140*
SMILES | NF-kB neuron act | STAT3 act | APP 5'UTR act | STAT1 blocker | STAT3 blocker | STAT1 activator
COc1cccc(NC(=O)COc2ccccc2C(N)=O)c1 | 3.1 | 93 | 87 | -43 | 11 | 134*
O=c1[nH]c2cc3c(cc2cc1CN(Cc1cccnc1)C(=S)NCc1ccco1)OCCO3 | 1.1 | 108 | -22 | -1 | -7 | 99
CC(=O)c1ccc(NC(=O)Nc2ccccc2)cc1 | 3.6* | 75 | 138* | -23 | 35 | 121
Cc1ccc(C(=O)CSc2nnc(N)s2)c(C)c1 | 1.8 | 101 | 67 | -40 | 8 | 137*
Cn1nc(-c2ccc(N3CCN(CCO)CC3)c([N+](=O)[O-])c2)c2ccccc2c1=O | 1.3 | 99 | 22 | 10 | 7 | 91
N#CC1(C#N)CC(C=O)=C(N)C1(C#N)CC(=O)C12CC3CC(CC(C3)C1)C2 (stereo not drawn) | 1 | 98 | 2 | -7 | 6 | 106
CCCNC(=O)c1cc(-c2ccco2)on1 | 4.9* | 103 | 50 | -21 | 0 | 120
CN(C)S(=O)(=O)Oc1cccc(C(=O)Nc2ccccc2Cl)c1 | 1.9 | 95 | 39 | -19 | 6 | 118
C/C(=N\Nc1cccc(C(=O)O)c1)c1ccc(Cl)s1 | 2.1 | 98 | 86 | -37 | 8 | 135*
CCOC(=O)CNC(=O)CSc1ncnc2c1nnn2-c1ccc(F)cc1 | 1.7 | 96 | -5 | 4 | 10 | 97
CC1CCCN(c2ccc(C(=O)NCc3ccccc3)cn2)C1 (stereo not drawn) | 2 | 100 | -11 | -40 | 2 | 137*
O=C1NC(=O)/C(=C\c2ccc(OCc3cccc(C(=O)O)c3)c(Cl)c2)N1 | 1.1 | 42 | 79 | 71* | 73* | 33
Cc1ccc(SCc2cc(=O)[nH]c(Nc3nc(C)c4cccc(C)c4n3)n2)cc1 | 0.73 | 90 | 5 | 6 | 15 | 95
COc1ccc(C)cc1N(C(=O)COc1cccc(F)c1)c1nc2ccccc2s1 | 1.1 | 134* | -9 | -3 | -36 | 102
CNS(=O)(=O)c1cccc(C(=O)OCc2cc(Cl)cc3c2OCOC3)c1 | 0.87 | 106 | 7 | -9 | -3 | 108
CN(C)CCOc1cc(Cl)cc(Cl)c1 | 4.2* | 96 | 15 | 3 | 9 | 96
O=C(NC(=S)Nc1nc2ccccc2s1)c1ccco1 | 0.82 | 146* | 143* | -33 | -48 | 130*
Cc1ccc(C(=O)NCC(=O)OCC(=O)c2ccc3c(c2)NC(=O)CO3)cc1C | 1.3 | 110 | 0 | -4 | -11 | 102
COCCCN(C(C)=O)c1nc(-c2ccccc2)cs1 | 1.6 | 93 | 10 | -42 | 13 | 138*
CC(=O)Oc1c(S(=O)(=O)c2ccccc2)c(C)nn1C(C)(C)C | 1.2 | 121 | -2 | 3 | -23 | 97
Cc1ccccc1-c1nnc(-c2ccc(Br)cc2)o1 | 3 | 101 | 69 | -55 | 2 | 150*
c1ccc(OCCSc2nnc3sc4ccccc4n23)cc1 | 1.4 | 31 | 120 | 50* | 87* | 54
O=C(NCCc1ccc(F)cc1)Nc1ccc2c(c1)OCO2 | 2.2 | 106 | 48 | -38 | 6 | 134*
Cc1nc2cc(NC(=O)NCCC3=CCCCC3)ccc2o1 | 1.9 | 110 | 70 | -34 | -7 | 132*
CC1(C)CC(=O)c2cc(NC(=O)c3ccc(F)cc3)c(=O)oc2C1 | 1.2 | 87 | 4 | -1 | 18 | 99
Cc1ccccc1NC(=O)c1ccc(NC(=O)c2ccco2)cc1 | 1.1 | 90 | 8 | 0 | 15 | 100
